One data set has as its system lymphoma cell lines. Briefly: Synergy in cell viability assay by excess over bliss. Format: cell-based. Conditions: for synergy in combination with romidepsin: EZH2 inhibitor combined with romidepsin (Supplementary Fig S3).
In the next data set the test system is H3K27. Briefly: H3K27 acetylation/methylation in HEK 293T cells. Format: cell-based. Conditions: single agent exposure. Put shortly: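 HEK293 cells were transfected in OPTI-MEM with a human HDAC2 shRNA or scramble plasmid using Lipofectamine 3000. They were puromycin-selected and monitored for GFP by flow cytometry and fluorescence microscopy until a stable line formed. The stable HDAC2-knockdown or scramble cells were then exposed to an EZH2 inhibitor test compound, and H3K27 methylation status was assessed.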

The conditions of data set [1]: mouse, in vivo; for median Cmax: ip.
The next data set deals with SU-DHL-10. Briefly: Cell viability assay, single agent IC50. The format is cell-based. Conditions: Homo sapiens, SU-DHL10, 72 h, read-out: in vitro IC50 of romidepsin in SU-DHL-10.
The conditions of data set [2]: prior work, combination therapy alisertib + romidepsin; cited from earlier work.
A further data set deals with B-cell lymphomas. Conditions: phase I clinical trial; cited from earlier work.

On to `Nc1ccc(-c2cccs2)cc1NC(=O)c1ccc2nc(N3CCNCC3)ccc2c1` [ACY957], for which the “synergy in combination with GSK126 (EOB)” value in the data set with lymphoma cell lines (ACY957 combined with GSK126, 4 GC-DLBCL cell lines) is listed as “synergistic”.

For `COc1cc(C)[nH]c(=O)c1CNC(=O)c1c(C)n([C@H](C)C2CCN(CC(F)(F)F)CC2)c2ccccc12` [CPI-1205], in the data set with lymphoma cell lines, the “synergy in combination with romidepsin” value is on record as “demonstrated synergy”.

As for `CCN(c1cc(C#CCN2CCOCC2)cc(C(=O)NCc2c(C)cc(C)[nH]c2=O)c1C)[C@H]1CC[C@H](N(C)CCOC)CC1` [EPZ011989], in the data set on lymphoma cell lines, the “synergy in combination with romidepsin” value is “demonstrated synergy”.

For `CC[C@H](C)n1cc(C)c2c(C(=O)NCc3c(C)cc(C)[nH]c3=O)cc(-c3ccc(N4CCNCC4)nc3)cc21` [GSK126], in the data set with H3K27, the “status of acetylation or methylation of H3K27” value is recorded as “did not significantly change”. Further, in data set [1], the “Cmax translated to molar concentration” value amounted to 3150 nM, the “serum AUC0-last” value worked out at 2828.57 ng·h/mL and the “median Cmax” value came to 1657.5 ± 413.6 ng/mL.

For `C/C=C1\NC(=O)[C@H]2CSSCC/C=C/[C@H](CC(=O)N[C@H](C(C)C)C(=O)N2)OC(=O)[C@H](C(C)C)NC1=O` [romidepsin], the IC50 in the data set on SU-DHL-10 was 2.59 nM. Besides, in data set [1], the “Cmax translated to molar concentration” value stood at 180 nM and the “median Cmax” value was determined as 98.24 ± 62.50 ng/mL. Also, the “intratumor levels after combination of alisertib and romidepsin” value in data set [2] is on record as “below the level of detection”.

Take `CCN(c1cc(-c2ccc(CN3CCOCC3)cc2)cc(C(=O)NCc2c(C)cc(C)[nH]c2=O)c1C)C1CCOCC1` [tazemetostat]: the overall response rate with B-cell lymphomas is 38%.

Source of the values: article PMC6726529 (Clinical cancer research : an official journal of the …, 2019).
